Measured values: publication PMC7199185 (ACS applied materials & interfaces, 2019)
Values after ≈ are worked out from the molar mass of the structure shown.

Key:
E coli K12 biofilm = experiment: Biofilm formation inhibition, crystal violet staining; assay type: cell-based, Escherichia coli; settings: at 2 ug/mL
[1] = test system: Staphylococcus aureus ATCC 43300 MRSA; assay type: cell-based; settings: ATCC 43300, pH 7
[2] = test system: Klebsiella pneumoniae ATCC 700603; assay type: cell-based; settings: ATCC 700603, pH 7
[3] = test system: Escherichia coli ATCC 25922; assay type: cell-based; settings: ATCC 25922, pH 7
[4] = test system: Candida albicans ATCC 90028; assay type: cell-based; settings: ATCC 90028, pH 7
[5] = test system: HCEC (Immortalized Human Colonic Epithelial Cell); assay type: cell-based; settings: 24 h
[6] = test system: Cryptococcus neoformans var. grubii H99 ATCC 20882; assay type: cell-based; settings: ATCC 20882, pH 7
[7] = test system: Acinetobacter baumannii ATCC 19606; assay type: cell-based; settings: ATCC 19606, pH 7
Zeta potential = assay type: physicochemical; settings: Aqueous solution of 2 mmolar concentration in pH 7
[8] = test system: HaCaT (Immortalized Human Keratinocyte); assay type: cell-based; settings: 24 h
[9] = test system: Psedomonas aeruginosa ATCC 27853; assay type: cell-based, Pseudomonas aeruginosa; settings: ATCC 27853, pH 7
S. aureus JE2 biofilm = experiment: Biofilm formation inhibition, crystal violet staining; assay type: cell-based, Staphylococcus aureus; settings: at MIC
How it was run: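 S. aureus JE2 initial inocula were exposed to test compound in two-fold dilutions from 16 to 4 μg/mL, with vancomycin or gentamicin at 4 to 1 μg/mL as comparators. Biofilm formed was quantified by crystal violet staining.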

CNC(C)C1CCC(N)C(OC2C(N)CC(N)C(OC3OCC(C)(O)C(NC)C3O)C2O)O1 (stereo not shown) [Gen, Gentamicin]
reduction of E coli biofilm formation (E coli K12 biofilm): about 54. 3%

CCCCCCCC(=O)NCCCC[C@H](NC(=O)CCCCCCC)C(=O)N[C@@H](CCCCN)C(=O)N[C@@H](CCCCN)C(=O)N[C@@H](CCCCN)C(=O)N[C@@H](CCCCN)C(=O)N[C@@H](CCCCN)C(N)=O [PA 8]
MIC Sa (S. aureus ATCC 43300 MRSA) [1]: >32 µg/mL | MIC Kp (K. pneumoniae ATCC 700603) [2]: >32 µg/mL | MIC Ec (E. coli ATCC 25922) [3]: >32 µg/mL | MIC Ca (C. albicans ATCC 90028) [4]: >32 µg/mL | IC50 HCEC [5]: 19.3 µg/mL (≈ 18.6 µM) | MIC Cn (C. neoformans var. grubii H99 ATCC 20882) [6]: >32 µg/mL | MIC Ab (A. baumannii ATCC 19606) [7]: >32 µg/mL | Zeta potential (Zeta potential): 18.83 ± 1.69 mV | IC50 HaCaT [8]: 40.4 µg/mL (≈ 38.9 µM) | MIC Pa (P. aeruginosa ATCC 27853) [9]: >32 µg/mL

CCCCCCCCCCCCCCCCCC(=O)NCCCC[C@H](NC(=O)CCCCCCCCCCCCCCCCC)C(=O)N[C@@H](CCCCN)C(=O)N[C@@H](CCCCN)C(=O)N[C@@H](CCCCN)C(=O)N[C@@H](CCCCN)C(=O)N[C@@H](CCCCN)C(N)=O [PA 9]
Zeta potential (Zeta potential): 41.40 ± 1.05 mV

CN[C@H](CC(C)C)C(=O)N[C@H]1C(=O)N[C@@H](CC(N)=O)C(=O)N[C@H]2C(=O)N[C@H]3C(=O)N[C@H](C(=O)N[C@H](C(=O)O)c4cc(O)cc(O)c4-c4cc3ccc4O)[C@H](O)c3ccc(c(Cl)c3)Oc3cc2cc(c3O[C@@H]2O[C@H](CO)[C@@H](O)[C@H](O)[C@H]2O[C@H]2C[C@](C)(N)[C@H](O)[C@H](C)O2)Oc2ccc(cc2Cl)[C@H]1O [Van, Vancomycin]
reduction of MRSA biofilm formation (S. aureus JE2 biofilm): up to 92.80 ± 0.68%
